Hits are enriched below; roughly 3.7% of the tested compounds scored in any of these assays.
KCNQ1 block: inhibitors of human KCNQ1 channel, primary screen, cell-based, thallium flux, high-throughput | hit rate 1.3% among 310,000 | AID 2642, 2010 | Potassium voltage-gated channel subfamily KQT member 1 (Homo sapiens), P51787 | CHO-K1 KCNQ1, FluxOR thallium flux fluorescence; active compounds read high | B-score at 10 µM;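 active = compounds whose thallium flux B-score, printed positive for inhibition, exceeds three library SD while starting fluorescence stays within three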;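 also: channel opened by potassium depolarization with thallium stimulus after 20 min compound exposure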
hERG protect: hERG rescue from dofetilide block, primary screen, cell-based, CHO-hERG, FluxOR thallium flux, dofetilide IC70 | Voltage-gated inwardly rectifying potassium channel KCNH2 (Homo sapiens), Q12809 | dofetilide IC70 present | activation (rescue from dofetilide block), less the hit threshold, % at 10 µM | hit rate 0.51% among 310,000 | AID 1511, 2009;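 active = activation above the mean of controls blocked by dofetilide plus 5 SD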;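 also: thallium influx through hERG after potassium depolarization seen as dye fluorescence rise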
KCNK3 inh: human KCNK3 channel inhibitors, primary screen, CHO cells, FluxOR thallium flux, B-score; FluxOR fluorescence; active compounds read low; B-score at 10 µM; hit rate 0.84% among 340,000; AID 602410, 2012;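 active = B-score under library mean minus 4 SD, starting fluorescence ratio at most library mean plus 5 SD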;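 also: more negative B-score means stronger inhibition of thallium flux through KCNK3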
Target sequence (O14649 whole entry, looked up): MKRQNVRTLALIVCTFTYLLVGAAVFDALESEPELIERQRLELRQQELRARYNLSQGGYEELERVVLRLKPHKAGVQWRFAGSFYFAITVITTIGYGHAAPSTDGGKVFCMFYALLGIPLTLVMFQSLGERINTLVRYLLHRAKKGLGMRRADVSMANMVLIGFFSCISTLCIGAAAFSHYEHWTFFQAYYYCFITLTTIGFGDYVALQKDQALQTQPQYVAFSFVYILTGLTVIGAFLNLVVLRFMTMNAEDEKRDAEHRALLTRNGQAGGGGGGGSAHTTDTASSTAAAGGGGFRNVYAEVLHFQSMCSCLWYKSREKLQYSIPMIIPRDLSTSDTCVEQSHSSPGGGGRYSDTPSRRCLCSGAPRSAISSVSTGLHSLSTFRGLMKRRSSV
KCNK9 block: KCNK9 potassium channel inhibitors, primary screen, HEK293 cells, thallium flux; hit rate 1.2% among 310,000; AID 488922, 2010; B-score at 10 µM; FluxOR thallium flux fluorescence; active compounds read low;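 active = ratio B-score over 3 SD below the library mean, with starting fluorescence within 5 SD of its mean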;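 also: negative B-score means less thallium flux so channel inhibition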
Target sequence (Q9NPC2 whole entry, looked up): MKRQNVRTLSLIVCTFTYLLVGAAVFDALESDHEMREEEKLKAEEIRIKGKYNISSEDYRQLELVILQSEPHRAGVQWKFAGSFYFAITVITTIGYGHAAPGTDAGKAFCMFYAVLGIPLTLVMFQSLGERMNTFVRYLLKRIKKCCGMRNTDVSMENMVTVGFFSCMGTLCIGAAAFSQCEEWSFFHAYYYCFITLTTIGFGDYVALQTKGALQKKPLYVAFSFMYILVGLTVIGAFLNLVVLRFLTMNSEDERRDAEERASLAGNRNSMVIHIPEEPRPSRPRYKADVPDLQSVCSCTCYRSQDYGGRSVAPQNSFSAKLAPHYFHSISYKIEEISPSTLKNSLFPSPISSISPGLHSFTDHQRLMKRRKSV
Kir21 block: inhibitors of mouse Kir2.1 inward-rectifier potassium channel | Inward rectifier potassium channel 2 (Mus musculus), P35561 | HEK293-Kir2.1, FluxOR thallium flux fluorescence; active compounds read low | B-score at 10 µM | hit rate 0.85% among 310,000 | AID 1672, 2009;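 active = fluorescence ratio B-score at or below minus 3 SD of library scores, with starting-brightness B-score within 2 SD, cut at about -4.2 in these data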;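 also: channel flux triggered by added potassium and thallium sulfate stimulus; B-score of peak minus minimum fluorescence over baseline after thallium stimulus; more negative B-score means stronger Kir2.1 block with less thallium influx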
KCNQ1 pot: potentiators or activators of KCNQ1 channel, primary screen, cell-based, thallium flux, high-throughput; B-score at 10 µM; Potassium voltage-gated channel subfamily KQT member 1 (Homo sapiens), P51787; hit rate 0.35% among 310,000; AID 2648, 2010; CHO-K1 KCNQ1, thallium flux FluxOR fluorescence; active compounds read high;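 active = fluorescence ratio B-score, a plate-corrected score, at least three library SD, with initial intensity B-score within 5 SD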
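assay system = KCNQ1-transfected CHO-K1 cells | medium = assay buffer with matched DMSO | probe or stimulus = depolarizing K+/Tl+ stimulus, K2SO4 and Tl2SO4 each 12.5 mM in 5x stock | dosing = single dose | incubation = dye 90 min, compound 20 min, room temperature | detection = kinetic FluxOR fluorescence, 10 s baseline plus 110 s post-stimulus | evaluation = ratio B score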
KCNQ1 inh valid: KCNQ1 potassium channel inhibitors, confirmation, cell-based, Tl flux, duplicate; shares compounds with KCNQ1 block; KCNQ1 cell line, FluxOR thallium flux fluorescence; inhibition, % at 10 µM; hit rate 93% among 1,600; AID 588353, 2011;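 active = primary screen active, with duplicate mean exceeding buffer control mean plus 3 SD of buffer wells, cut at about 28% in these data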
CHO KCNQ1 ctr: thallium flux effects in parental CHO cells, counter-screen for KCNQ1 inhibitor project, cell-based, Tl flux; shares compounds with KCNQ1 block; fluorescence ratio (Tl flux) at 10 µM; parental CHO-K1, FluxOR thallium flux fluorescence ratio; active compounds read low; zero means no signal rise above baseline; hit rate 21% among 1,600;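 active = mean of duplicate thallium-flux fluorescence ratios in parental host cells more than 5 SD below the buffer control mean, cut at about 0.38 in these data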;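 also: ratio is peak minus minimum fluorescence divided by baseline fluorescence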
KCNQ1 APC inh: KCNQ1 channel inhibitors, confirmation, orthogonal assay, cell-based, automated electrophysiology; shares compounds with KCNQ1 block; KCNQ1-CHO cells, automated patch clamp current; calls only at 10 µM; hit rate 20% among 490;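 active = KCNQ1 current drop exceeding 3 SD of negative control wells, seen in both duplicate runs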;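 also: steady state current during a 2 s step from -80 to +40 mV; negative values mean current inhibition and positive values mean potentiation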
KCNQ2 spec: KCNQ2 channel inhibition, selectivity assay for KCNQ1 inhibitor project, cell-based | shares compounds with KCNQ1 block | AID 651746, 2012 | inhibition, % at 10 µM | KCNQ2 cells, FluxOR thallium flux fluorescence | hit rate 71% among 1,600;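 active = mean percent inhibition of the KCNQ2 thallium signal more than 5 SD above the buffer-only control wells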;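 also: KCNQ2 expressed in CHO cells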
KCNQ1-KCNE1 inh: KCNQ1/KCNE1 channel inhibition, selectivity assay for KCNQ1 inhibitor project, CHO-K1 cells, thallium flux, FluxOR | shares compounds with KCNQ1 block | FluxOR thallium flux fluorescence | inhibition, % at 10 µM | hit rate 77% among 1,600 | AID 652147, 2013;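 active = mean percent inhibition of duplicate wells above the buffer-only control mean plus 3 SD of those controls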
Of the large screens only hits and unclear results are named; the others gave an inactive call (follow-up assays come after a bar, where shown).

O=C(c1cc(-c2ccc(Cl)cc2)n(-c2cc(Cl)ccc2Cl)n1)N1CCOCC1	KCNQ1 block 7 | KCNQ1 inh valid 62 | CHO KCNQ1 ctr inactive | KCNQ2 spec 81% | KCNQ1-KCNE1 inh 86%
Cc1cccc(N2CCN(C(=O)c3noc4c3COc3ccc(C)cc3-4)CC2C)c1 (centres undefined)	KCNQ1 block 10 | KCNQ1 inh valid 88.0 | CHO KCNQ1 ctr inactive | KCNQ2 spec 98.0% | KCNQ1-KCNE1 inh 112.5%
CSc1ccc(S(=O)(=O)N2c3ccccc3CC2C)cc1 (centres undefined)	KCNQ1 block 6 | KCNQ1 inh valid 104.5 | CHO KCNQ1 ctr inactive | KCNQ1 APC inh active | KCNQ2 spec 99.0% | KCNQ1-KCNE1 inh 142.0%
Cn1nc(C(C)(C)C)cc1C(=O)NCc1cc(F)cc2c1OCOC2	KCNQ1 block 7 | KCNQ1 inh valid 94.0 | CHO KCNQ1 ctr inactive | KCNQ1 APC inh active | KCNQ2 spec 82.0% | KCNQ1-KCNE1 inh 34.0%
Cc1ccc(S(=O)(=O)c2c(N)n(CCC(C)C)c3nc4ccccc4nc23)cc1	KCNQ1 block 15 | KCNQ1 inh valid 75.0 | CHO KCNQ1 ctr inactive | KCNQ2 spec inactive | KCNQ1-KCNE1 inh 97.0%
O=c1ccc2c(-c3ccccc3)c3ccc(O)cc3oc-2c1	KCNQ1 block 24 | KCNQ1 inh valid active | CHO KCNQ1 ctr 0 | KCNQ2 spec inactive | KCNQ1-KCNE1 inh inactive
O=C1CCCCC1C(Nc1ccc(Cl)cc1)c1ccccc1 (centres undefined)	none
COc1ccc(C)cc1NC(=O)CSc1nc2ccccc2nc1N1CC(C)OC(C)C1 (centres undefined)	KCNQ1 block 7 | KCNQ1 inh valid 105.0 | CHO KCNQ1 ctr inactive | KCNQ1 APC inh inactive | KCNQ2 spec 95.0% | KCNQ1-KCNE1 inh 121.0%
COc1ccc(-c2cn[nH]c2-c2ccc(OCc3ccccc3)cc2O)cc1	KCNQ1 block 7, KCNK9 block -6.73 | KCNQ1 inh valid 107.0 | CHO KCNQ1 ctr inactive | KCNQ1 APC inh inactive | KCNQ2 spec 91.3% | KCNQ1-KCNE1 inh 129.5%
NC(=O)NC(=O)COC(=O)c1ccc(Cl)c(S(=O)(=O)N(Cc2ccccc2)c2ccc(Cl)cc2)c1	none
COc1ccc(OC)c(S(=O)(=O)Nc2c(NC3CCCCC3)c3ccccc3oc2=O)c1	none
CC12CC3(C)CC(C)(C1)CC(C(=O)NC(=S)N1CCOCC1)(C2)C3	KCNQ1 block 8 | KCNQ1 inh valid 53 | CHO KCNQ1 ctr inactive | KCNQ2 spec inactive | KCNQ1-KCNE1 inh 44%
C=CCN(c1nc(C)c(Br)c(OC)n1)S(=O)(=O)c1ccc(C)cc1	KCNQ1 block 7 | KCNQ1 inh valid 113.0 | CHO KCNQ1 ctr inactive | KCNQ1 APC inh inactive | KCNQ2 spec 118.0% | KCNQ1-KCNE1 inh 83.0%
CC1(C)Cc2cccc(OCC(=O)NCc3ccc(F)cc3)c2O1	none (no result: KCNQ1 block, hERG protect, KCNK9 block, Kir21 block, KCNQ1 pot)
CS/C(N)=N/S(=O)(=O)c1ccc(NC(C)=O)cc1	none
C#CCOCCOCCOCCNc1nc(N2CCN(C(=O)C([C@@H](C)CC)n3cc(C(N)CC(C)C)nn3)CC2)nc(N2CCN(C(=O)[C@H](CCC(=O)O)n3cc(C(N)Cc4ccc(O)cc4)nn3)CC2)n1 (some centres undefined)	none
CCCCCC(=O)NC(=S)NC1C2CC3CC(C2)CC1C3 (centres undefined)	KCNQ1 block 7 | KCNQ1 inh valid 66 | CHO KCNQ1 ctr inactive | KCNQ2 spec 79% | KCNQ1-KCNE1 inh 64%
c1cc(CCCc2ccncc2)ccn1	none (no result: KCNQ1 block, hERG protect, KCNK9 block, Kir21 block, KCNQ1 pot)
O=C(Cn1cnc2sc3c(c2c1=O)CCCC3)NCC(=O)Nc1ccc(F)cc1F	none
CCN(CC)CCn1c2c(c(SCC(=O)Nc3ccc(F)c(F)c3)nc1=O)CCC2	none
Cc1ccc(S(=O)(=O)Nc2ccccc2CNc2ccc(Br)cn2)cc1	KCNQ1 block 7, KCNK9 block -7.6 | KCNQ1 inh valid 109 | CHO KCNQ1 ctr 0.37 | KCNQ2 spec 103% | KCNQ1-KCNE1 inh 152%
S=C(NCc1cccs1)Nc1cc(Cl)cc(Cl)c1	KCNQ1 block 6 | KCNQ1 inh valid 33.5 | CHO KCNQ1 ctr inactive | KCNQ2 spec 77.7% | KCNQ1-KCNE1 inh inactive
O=C(NCCc1ccccc1)c1ccc2nc(N3CCOCC3)sc2c1	none
CC[n+]1c(/C=C/c2ccc(OC(C)=O)c(OC)c2)ccc2ccccc21	none
CC(=O)c1ccccc1NS(=O)(=O)c1cccc2nsnc12	none
O=C(c1cc(-c2ccc(Cl)cc2)n(-c2ccc(Cl)c(Cl)c2)n1)N1CCOCC1	none
COc1ccc(C)cc1NC(=O)CCCN1C(=S)NC(C)(C)CC1C (centres undefined)	KCNQ1 block 6 | KCNQ1 inh valid inactive | CHO KCNQ1 ctr inactive | KCNQ2 spec inactive | KCNQ1-KCNE1 inh inactive
O=C(c1ccc(-c2ccccc2Cl)o1)N1CCN(c2ccccc2O)CC1	KCNQ1 block 8 | KCNQ1 inh valid active | CHO KCNQ1 ctr inactive | KCNQ1 APC inh inactive | KCNQ2 spec inactive | KCNQ1-KCNE1 inh inactive
O=C1CN(C(=O)COc2c(F)c(F)cc(F)c2F)c2ccccc2N1	none
CC1C(=O)N2CCCc3cc(NC(=O)C(=O)NCCc4c[nH]c5ccccc45)cc1c32 (centres undefined)	KCNQ1 block 10 | KCNQ1 inh valid 26.5 | CHO KCNQ1 ctr inactive | KCNQ2 spec 87.3% | KCNQ1-KCNE1 inh 57.0%
O=S(=O)(NCCSc1ccc(Cl)cc1)c1ccc(F)cc1	none
CC(=O)c1cccc(NC(=O)c2ccc3c(c2)CCN3S(=O)(=O)c2ccccc2)c1	KCNQ1 block 6 | KCNQ1 inh valid 65 | CHO KCNQ1 ctr inactive | KCNQ2 spec inactive | KCNQ1-KCNE1 inh 78%
